# Assay outcomes deposited in PubChem by several laboratories.
# A selection: hits, their analogues and other compounds. The true share with any hit is near 1.4%.
# CAL PDZ FP-1 – blocks peptide binding to human CAL PDZ domain; Q9HD26; purified CAL PDZ, TMR-peptide fluorescence polarization, 1 h; inhibition, % at 20 µM; 0.02% of 330,000 active;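 active = highest replicate inhibition of at least 40%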;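 note: plate controls were DMSO neutral control wells for no effect and unlabeled competitor peptide control wells for full effect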
#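 System: tagged CAL PDZ domain. Schedule: 1 h room-temperature incubation prior to read. Signal: fluorescence polarization (mP). Measure: percent inhibition from loss of millipolarization.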
# Tn6 DDE FP – disrupts Tn6 cyclic peptide binding to fibrin D-Dimer-E complex | 0.21% of 370,000 active | AID 720509 | P02675 | Fibrin DD(E) TRITC-Tn6 fluorescence polarization displacement | inhibition, % at 8.3 µM;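 active = inhibition above a per-campaign cutoff: mean of compounds within control limits plus 3 SD, cut at about 15% in these data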;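 note: 0% = median of all compound wells on the plate and 100% = blocking peptide control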
# Target sequence (P02675 whole entry, looked up): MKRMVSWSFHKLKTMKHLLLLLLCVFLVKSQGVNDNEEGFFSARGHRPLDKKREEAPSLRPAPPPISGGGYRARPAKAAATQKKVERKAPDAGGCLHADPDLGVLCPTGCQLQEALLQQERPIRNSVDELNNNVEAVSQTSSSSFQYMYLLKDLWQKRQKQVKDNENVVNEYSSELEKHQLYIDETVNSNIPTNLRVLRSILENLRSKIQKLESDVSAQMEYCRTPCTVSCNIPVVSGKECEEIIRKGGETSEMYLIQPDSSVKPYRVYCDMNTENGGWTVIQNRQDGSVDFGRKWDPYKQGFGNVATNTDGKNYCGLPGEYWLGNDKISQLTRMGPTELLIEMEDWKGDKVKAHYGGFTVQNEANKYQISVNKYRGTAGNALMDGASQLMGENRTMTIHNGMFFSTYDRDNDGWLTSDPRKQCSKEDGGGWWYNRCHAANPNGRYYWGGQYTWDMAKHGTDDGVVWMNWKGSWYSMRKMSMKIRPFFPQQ
# Arr AP2 block – human beta-arrestin and AP2 interaction inhibition; 0.31% of 340,000 active; AID 504490; FITC-arrestin peptide / GST-AP2 beads, flow cytometry; AP2 beta2 appendage carries R879A mutation; inhibition, % at 10 µM;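 active = inhibition above a set limit, near 3 SD of compounds lacking own fluorescence, cut at about 54% in these data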;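 note: plate controls were DMSO wells for no effect and 5 µM unlabelled arrestin peptide for full effect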
#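 Material – GST-tagged AP2 beta2-adaptin appendage (R879A) on 4 µm glutathione beads · Probe or stimulus – fluorescein-tagged arrestin peptide at 50 nM final · Timing – 12 min plus 1 h, RT · Detection – bead flow cytometry, FITC channel · Read-out basis – inhibition as reduced fluorescein signal on beads, percent · Medium – PBS plus Tween 20 (0.05%) and BSA (0.1%)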
# CAL PDZ FP-2 – blocks peptide binding to the human CAL PDZ domain; inhibition, % at 24.9 µM; 0.92% of 300,000 active; purified CAL PDZ, TMR-peptide fluorescence polarization, 1 h; Q9HD26;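 active = mean inhibition of at least 30% with at least half of replicates also reaching 30%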;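 note: 0% = DMSO neutral control and 100% = excess unlabeled competitor peptide PRC23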
# Tn7 DDE FP – disrupts Tn7 cyclic peptide binding to fibrin D-Dimer-E complex; P02675; FP displacement of FITC-Tn7 peptide from fibrin DD(E); 0% = median of compound wells per plate; inhibition, % at 8.3 µM; 0.13% of 370,000 active; AID 720508;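 active = inhibition above the mean of compounds falling within the control limits plus 3 SD of them, cut at about 14% in these data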;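 note: 0% = plate median of compound wells and 100% = 10 µM Aha-Tn7 peptide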
#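 assay system = human clot-derived fibrin DD(E) complex | quantity = Fibrin-DD(E) at 2 µM final | timing = 10 min preincubation, 3 h with tracer, room temperature | signal = fluorescence polarization | measure = percent inhibition | benchmarks = high control wells with 10 µM unlabelled Aha-Tn7 peptide (full inhibition) | replicates = singlicate testing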
# Numbers without * were called inactive; . = no result shown.
SMILES,CAL PDZ FP-1,Tn6 DDE FP,Arr AP2 block,CAL PDZ FP-2,Tn7 DDE FP
COc1ccc(S(=O)(=O)N2CCOCC2)cc1C(=O)NCC(c1ccccc1)c1ccccc1,-0.7,-1.7,-3.3,42.0*,-0.3
Nc1[nH]c(C(=O)c2ccccc2)c(-c2ccc(Br)cc2)c1C(=O)N1CCN(CCO)CC1,.,5.8,.,.,-8.5
O=C(N[C@@H](Cc1c[nH]c2ccccc12)C(=O)O)C1CCN(S(=O)(=O)c2cccs2)CC1,.,-0.6,5.1,70.6*,0.4
O=C(N/N=C1/CC2C=CCC12)c1cccs1 (stereo not given),-1.1,-2.8,4.7,42.0*,3.1
O=C(CC(=O)c1ccccc1)CC(O)(C=Cc1ccccc1)c1ccccc1 (stereo not given),0.2,4.8,-9.8,51.8*,-2.3
Cc1ccc(-c2n[nH]c(=O)c3ccccc23)cc1S(=O)(=O)NCC1CCCO1 (stereo not given),-2.5,3.5,-13.6,.,9.1
COC(=O)[C@]12C[C@H](CC(=O)NCC34CC5CC(CC(C5)C3)C4)C(=O)N(Cc3ccc(Cl)cc3Cl)C1=C[C@H](C(C)C)O[C@@H]2C1CC1,.,-2.2,.,.,-9.1
Cc1nn(-c2ccccc2)c(C)c1/C=N\NC(=O)CSc1nc2ccccc2n1Cc1ccc(Cl)cc1,.,0.0,.,.,5.3
Nn1c(SCC(=O)Nc2nccs2)nnc1-c1cc(-c2ccccc2)n[nH]1,.,-7.8,.,.,-4.5
Cc1cccc(-c2nnc(SCC(=O)NC3CCCC3)o2)c1,-1.1,-0.7,5.9,85.8*,4.2
Cc1c(C(=O)N2CCCCC2)c(S(=O)(=O)N2CCC(C)CC2)c(C)n1C,-1.0,-10.7,-6.2,75.2*,1.3
COc1ccc(S(=O)(=O)NCC(=O)N2CCN(c3ccccn3)CC2)c(OC)c1,.,2.7,.,.,-0.9
CCn1c(=O)c(C(=O)Nc2ccccc2F)c(O)c2ccccc21,0.9,-4.2,32.6,-3.2,-3.8
CCN(C[C@@H]1[C@@H](c2ccccc2)[C@H](CO)N1S(C)(=O)=O)C(=O)C1CCC1,.,-3.1,.,.,-1.7
Cc1sc2nc(CN3CCN(c4ccc(O)cc4)CC3)[nH]c(=O)c2c1C,0.6,7.0,7.0,44.5*,1.0
COc1ccc(CN2C(=O)N3Cc4ccc(C)cc4C3CS2(=O)=O)cc1 (stereo not given),.,-1.1,.,.,-12.3
Cc1ccc(-n2ncc3c2CCCC3NC(=O)CCc2c(C)noc2C)cc1C (stereo not given),-0.8,7.0,0.8,33.0*,1.6
O=C(NCCCN1CCOCC1)c1cccc(S(=O)(=O)Nc2cc(Cl)ccc2Cl)c1,-0.5,-2.6,2.9,38.5*,1.7
CC(C)C(Cl)=NOC(=O)Nc1ccc(F)cc1,-1.8,19.6*,-16.8,-6.5,-3.7
COc1ccc(Nc2nc(N3CCN(C)CC3)nc3ccccc23)c(OC)c1,1.8,4.7,-5.1,53.2*,-7.4
COc1ccc(CCC(=O)NNC(=O)c2cc(Cl)ccc2OC)cc1OC,-1.2,-7.6,-1.0,3.8,2.2
CCn1c(COc2ccc(C)cc2)nnc1SCC(=O)Nc1ccc(C(=O)OC)cc1,.,4.0,.,.,4.5
COc1ccc(S[C@]2(C(=O)N3CCN(C(C)=O)CC3)CC(=O)N(C(=O)C3CC3)[C@@H]2c2ccc(OC)cc2)cc1,.,-0.5,.,.,1.5
O=S(=O)(c1ccc(Br)cc1)N1CCN=C1SCc1cccnc1,-0.9,-4.5,-3.4,44.9*,-7.0
O=C(CSc1nnc(CNC(=O)c2ccccc2F)o1)NCCc1ccccc1,-0.8,9.7,2.8,2.2,-0.9
SMILES,CAL PDZ FP-1,Tn6 DDE FP,Arr AP2 block,CAL PDZ FP-2,Tn7 DDE FP
COc1ccc(CCC(=O)NNC(=O)c2ccccn2)cc1OC,-3.3,7.7,-21.0,97.5*,1.3
CC(=O)/C(N=Nc1cccc(C(F)(F)F)c1)=C(\C)O,-1.2,1.6,9.4,-9.2,-2.6
NC(=O)C1CCN(C(=O)CCn2c(=O)oc3ccccc32)CC1,0.5,4.5,-1.2,-0.9,-1.9
N/C(=N\c1nc(CSc2ccccn2)cc(=O)[nH]1)Nc1ccc(Cl)cc1Cl,0.0,-2.5,2.2,78.3*,-0.3
Cc1cccc(C(=O)N2CCCC(CCC(=O)N3CCN(c4ccccn4)CC3)C2)c1C (stereo not given),-0.7,1.6,19.9,.,-3.0
COc1cccc(NC(=O)c2cccc(NC(=O)c3ccco3)c2)c1,.,6.3,.,.,-3.9
COc1ccccc1C(=O)NNC(=O)c1ccc(O)cc1,.,11.1,.,.,5.1
COc1ccc(C(=O)OC2C(OC)OCC(O)C2O)cc1 (stereo not given),19.0,-13.6,-9.7,44.3*,-1.0
COc1ccc(C(=O)Nc2cc(OC)c(Cl)cc2OC)cc1,-0.6,3.6,3.7,37.2*,-6.5
CC(C)N(C(=O)[C@H]1CC(CC(=O)NCc2ccco2)C(=O)N2CCc3c([nH]c4ccccc34)[C@]12C)C(C)C (stereo not given in full),0.2,0.1,1.9,-3.6,-2.9
CCOC(=O)Cn1c2ccccc2c2nc3ccccc3nc21,0.3,-6.0,-1.4,42.3*,-0.5
COc1ccc(/C=C/C(=O)N2CCN(c3ccccc3)CC2)cc1S(=O)(=O)N1CCOCC1,-0.4,4.9,7.7,52.4*,5.2
NS(=O)(=O)c1cccc(NC(=O)COC(=O)CCC2CCCC2)c1,-0.3,-5.6,4.2,84.9*,-6.3
O=S(=O)(c1ccccc1)N1CCN=C1SCc1ccc(Cl)cc1,-0.5,1.3,-3.0,44.4*,-0.7
Nc1nnc(SCC(=O)Nc2cc(S(=O)(=O)N3CCOCC3)ccc2N2CCCC2)s1,-2.5,-9.2,-1.9,67.5*,-1.8
O=C(O)c1ccc(N/N=C/c2cn(Cc3ccccc3F)c3ccccc23)cc1,-0.9,-4.2,-9.7,-4.5,-0.8
O=C(O)CCCCCN1C(=O)CCC1=O,.,2.7,-0.4,45.3*,-4.8
CCCCS(=O)(=O)N1CCCC(C(=O)Oc2ccccc2)C1 (stereo not given),.,5.0,-13.7,65.6*,-4.0
Cc1ccc(CN2C(=O)CCC2C(=O)NCCc2ccccc2)cc1 (stereo not given),-0.5,-2.3,-1.7,-4.5,1.6
CC(=O)Nc1ccc(C(=O)NNC(=O)c2cccc(C)c2)cc1,-0.6,-4.2,-5.5,41.1*,6.3
CC1CCc2nn(CC(=O)Nc3c(F)cc(F)cc3Br)cc2C1 (stereo not given),0.8,6.7,0.3,-3.2,0.8
Cc1ccc(OCC(=O)N2CCN(C(=O)c3cccs3)CC2)cc1,.,4.2,-6.5,45.7*,7.1
Cn1c(N)c(C(=O)COC(=O)Cc2ccc(Br)cc2)c(=O)n(C)c1=O,-2.7,-6.5,12.1,-2.1,-4.5
O=C(NC1=C(Nc2ccc(F)cc2)C(=O)c2ccccc2C1=O)c1ccc(Cl)cc1,-1.5,2.3,-8.6,69.7*,6.2
O=c1cc[nH]c2ccc(Cl)cc12,0.1,-0.1,4.1,0.6,7.8
CCC/C(=N\NC(=O)CNC(=O)c1ccc(Cl)cc1)c1ccccc1,-0.7,-1.7,8.6,78.5*,2.3
